Measured values published in PubChem BioAssay.
A number with no mark means an inactive call. Results filed as inconclusive are left out. Activity calls are given as the source filed them.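 How the source made its calls, unless noted: active means growth inhibition above 25% in both replicates, a cutoff set 3 SD above the mean; inconclusive means above 25% in only one replicate; inactive means the rest.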

Legend:
[1] = S. cerevisiae growth inhibition in permissive medium (OD615), pilot counter-assay for S. cerevisiae lifespan shortening project, permissive growth control (AID 705); settings: OD615, 24 h, at 10 µM, hits give high values
In short: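 assay system = Saccharomyces cerevisiae strain carrying genetically modified DeaD replicative-lifespan system | medium = SC raffinose/galactose permissive medium | dosing = 10 µM single dose, 0.25% DMSO | schedule = 24 h compound exposure at 30 °C after 4 h pre-growth | measured by = OD at 615 nm | read-out basis = growth inhibition from lowered OD615 after 24 h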

[2] = S. cerevisiae growth inhibition in restrictive medium, OD615, pilot screen, restrictive growth control, yeast lifespan reduction project (AID 706;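 active means growth inhibition above a set limit, 3 SD over mean compound inhibition, in both replicates, cut at about 43% in these data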;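 further: modified DeaD lifespan yeast strain shifted to restrictive glucose medium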); settings: OD615, 48 h, at 10 µM, hits give high values
In short: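 Buffer or medium: CSMM-D glucose medium. Material: genetically modified Saccharomyces cerevisiae, DeaD replicative lifespan assay strain. Times: 48 h compound exposure at 30 °C. Measured by: optical density at 615 nm.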

[3] = doxorubicin toxicity protection in MRP-1 cells – H69AR cells, CellTiter-Glo, duplicate, MRP-1 activator project, pilot screen (AID 807;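 active means viability increase at or above a cutoff of the median across tested compounds plus 3 SD, cut at about 8.5% in these data, passing the limit was not always enough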;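 further: compound pretreatment 18-22 h then 72 h combined with doxorubicin; 0% = doxorubicin alone and 100% = vehicle without doxorubicin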); settings: H69AR viability with doxorubicin, CellTiter-Glo luminescence; at 10 µM; hits give high values
[4] = viability of HCT116 without oncogenic beta-catenin – human colon tumor cells, pilot screen (AID 823;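 active means cell viability at or below a set limit in both duplicate runs, the limit being the all-compound median minus 4 SD, cut at about 23% in these data, passing the limit was not always enough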;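 further: 0% = wells killed by 20 µM Hyamine and 100% = untreated DMSO cell wells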); settings: HCT116 beta-catenin knockout viability, CellTiter-Glo, 60 h; at 10 µM; hits give low values
[5] = viability of PTEN-null HCT116 cells – cell-based, HCT116 clonal line, CellTiter-Glo, pilot screen (AID 824;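 active means viability at or below 27.92% in each of two runs, the all-compound median minus 4 SD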;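 further: 0% = 20 µM Hyamine control and 100% = vehicle cell control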); settings: HCT116 PTEN-deleted viability, 60 h, at 10 µM, hits give low values
[6] = RAM pathway blockade in budding yeast – dse1pr::URA3 reporter, 5-FOA selection, pilot screen (AID 869;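 active means inhibition over a set limit, the all-compound mean plus 3 SD, in both replicate runs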;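 further: 0% = DMSO wells with no growth and 100% = 10 µM 1-NA-PP1 with full growth; RAM network block rescues cells from 5-FOA so hits raise OD615 growth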); settings: S. cerevisiae dse1pr::URA3 5-FOA growth, OD615, 2 d; at 10 µM; hits give high values; strain carries analog-sensitive mutant Cbk1 kinase
[7] = RAM signaling pathway blockade in yeast – S. cerevisiae, Pdr1DBD-CYC8 efflux-inhibited sensitized strain, primary screen (AID 1298;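 active means RAM network inhibition above 8.4% in each of two replicates, 3 SD over the compound average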;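 further: 0% = DMSO untreated cells without growth and 100% = 10 µM 1-NA-PP1 full growth; higher means more yeast growth rescued from 5-FOA killing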); settings: S. cerevisiae cbk1-as DSE1-URA3 strain, 5-FOA growth OD615, 2 d; at 50 µM; hits give high values

| Compound | growth inhibition [1] [%] | growth inhibition [2] [%] | viability increase [3] [%] | viability [4] | viability [5] | inhibition [6] [%] | RAM network inhibition [7] [%] |
| --- | --- | --- | --- | --- | --- | --- | --- |
| O=C(Nc1ccccc1)c1ccc(S(=O)(=O)N2CCCCC2)cc1 | 3.41 | -0.37 | 0.95 | 97.8% | 82.5% | 0.395 | 2.23 |
| Cc1cc(Nc2ccccc2Br)n2nc(C)nc2n1 | -3.05 | -13.3 | -2.64 | 107% | 98.2% | 1.9 | -1.82 |
| Cc1ccc(C)c2c1sc(=NC(=O)CN1C(=O)CCC1=O)n2C | -15 | -2.54 | -1.69 | 88% | 83.2% | 2.84 | 5.96 |
| CC1CC(C)CN(C(=O)C(NS(=O)(=O)c2ccc3c(c2)oc(=O)n3C)C(C)C)C1 (centres undefined) | -16 | -5.28 | -2.67 | 103% | 93.6% | -0.355 | 6.92 |
| COc1ccc(Cl)cc1Nc1cc(C)nc2nc(C)nn12 | -5.01 | -6.77 | -3.12 | 103% | 94.8% | -0.515 | 3.45 |
| Cc1csc2nc(CNS(=O)(=O)c3ccc4c(c3)CCCC4)cn12 | -17.5 | 0.8 | -0.44 | 101% | 93.2% | 1.17 | 0.48 |
| Cc1ccc(C)n1-n1c(C)nc2scc(-c3cccs3)c2c1=O | -13.1 | 1.95 | -3.42 | 72.1% | 71.6% | 0.72 | 2.2 |
| Cc1ccc(N(C(=O)c2cccs2)C2C=CS(=O)(=O)C2)cc1 (centres undefined) | -11.1 | -10.6 | -2.23 | 98.3% | 94% | 1.96 | 1.19 |
| Cc1csc2nc(CNC(=O)C3CC=CCC3C(=O)O)cn12 (centres undefined) | -3.37 | 16.7 | -2.9 | 93.7% | 94% | 2.62 | -0.42 |
| O=c1c2[nH]c3ccc(F)cc3c2ncn1CCN1CCN(Cc2ccccc2)CC1 | -2.19 | 1.39 | -3.25 | 86.3% | 80.3% | 1.52 | 1.11 |
| O=C(NCc1ccco1)C1c2ccccc2Oc2ccccc21 | -6.75 | 6.04 | -5.24 | 83.8% | 88.4% | 0.12 | 3.94 |
| CSC1=NCCN1C(=O)C(C)Oc1ccccc1 (centres undefined) | 1.44 | -0.77 | 1.74 | 101% | 99.2% | 0.34 | 0.46 |
| Cc1ccc(-c2nc(CS(=O)CC(=O)NC3CCC(C)CC3)c(C)o2)cc1 (centres undefined) | 2.73 | 11.8 | 1.29 | 84.8% | 94.8% | 0.76 | 2.42 |
| CC(C)N1C(=O)C2C(c3ccccc3O)NC(C)(C(=O)O)C2C1=O (centres undefined) | 7.56 | 5.16 | -0.38 | 101% | 104% | 0.765 | 1.54 |
| Nc1ccc2nc3n(c(=O)c2c1)CCC3 | -2.62 | 4.83 | 1.87 | 104% | 108% | 1.44 | 3.92 |
| c1ccc(-c2ccccc2-n2cnnn2)cc1 | 4.66 | 3.99 | -0.54 | 97.3% | 95.3% | 1.77 | 0.51 |
| O=C1N/C(=N/c2ccccn2)SC1Cc1ccccc1 (centres undefined) | 0.405 | 1.97 | 0.48 | 102% | 93.6% | 3.98 | 6.35 |
| Cc1nc2sc(C(c3ccco3)N3CCC(Cc4ccccc4)CC3)c(O)n2n1 (centres undefined) | 0.165 | 4.34 | 0.64 | 95.2% | 91.4% | 1.14 | 9.02 |
| Cc1ccc(-c2nc(C3CCCN(S(=O)(=O)c4ccc(C)cc4)C3)no2)cc1 (centres undefined) | -10.8 | 9.18 | 5.21 | 85.2% | 84.3% | 1.08 | -1.57 |

| Compound | growth inhibition [1] [%] | growth inhibition [2] [%] | viability increase [3] [%] | viability [4] | viability [5] | inhibition [6] [%] | RAM network inhibition [7] [%] |
| --- | --- | --- | --- | --- | --- | --- | --- |
| CC(C)c1nc(SCC(=O)Nc2ccc3c(c2)OCCO3)c2c(=O)n(C)c(=O)n(C)c2n1 | 0.9 | 4.21 | -2.28 | 85.4% | 84.4% | 3.59 | 5.72 |
| COc1ccc2c(c1)[nH]c1c(N3CCN(Cc4ccc5c(c4)OCO5)CC3)ncnc12 | -15.7 | -18.4 | -5.9 | 11.9% (active) | 23.1% (active) | 2.08 | 5.66 |
| CCC(C)(C(=O)NC1CCCCC1)N(C(=O)C1CCC(=O)N1)c1ccc(C)cc1 (centres undefined) | 2.44 | -4.21 | -1.97 | 98.7% | 92.1% | 1.71 | 1.9 |
| CC(Cc1ccccc1)N/C=C1/CC(=O)NC1=O (centres undefined) | -8.61 | 0.51 | -1.53 | 97% | 97% | 1.42 | 2.56 |
| Cc1ccc(-c2c(C(=O)N3CCOCC3)oc(=O)c3ccccc23)cc1 | -9.96 | -6.92 | -0.03 | 95.6% | 103% | 1.33 | 1.2 |
| CC1CCN(c2nnc(N3CCC(C)CC3)c3ccccc23)CC1 | -19.1 | -14.8 | -3.17 | 84% | 81.8% | 1.98 | 4.58 |
| O=C1CC(c2ccc(S(=O)(=O)NCc3ccncc3)cc2)CN1 (centres undefined) | -10.3 | -7.88 | -0.07 | 99.7% | 97.2% | 1.73 | 1.15 |
| CCOC(=O)N1CCN(C(=O)C2CC(c3ccc(F)cc3)=NO2)CC1 (centres undefined) | -5.22 | -10.9 | 1.33 | 104% | 108% | 0.815 | 2.2 |
| O=C(O)c1cccc(CN2C(=O)CSC2=O)c1 | -9.39 | -12.3 | -0.3 | 95.7% | 97.5% | 0.91 | 1.41 |
| CC(C)N(Cc1ccccc1)C(=O)c1cnc2n(c1=O)CCS2 | -1.66 | -28.5 | -2.84 | 105% | 98.1% | 1.28 | 1.59 |
| CN(Cc1ccccc1)C(=O)COC(=O)c1ccc2c(c1)OCO2 | -6.52 | -18.6 | 0.42 | 101% | 104% | 0.11 | 0.88 |
| NC(=O)CN1CCN(C(=O)NC2CCCCC2)CC1 | -18.1 | -12.7 | 0.06 | 96% | 97.9% | 2.7 | 2.11 |
| Cc1ccnc(Nc2nc3ccccc3o2)n1 | 2.6 | 24.6 | -4.36 | 62% | 57.7% | 0.905 | 4.15 |
| O=C(NC1=NCCS1)C1CC2CCC1C2 (centres undefined) | 7.66 | 6.69 | -2.34 | 99.1% | 97.1% | 1.96 | 3.02 |
| Cc1cc(C)n(-c2nnc(C)n2/N=C/c2cc(Br)ccc2OCc2ccccc2)n1 | -10.3 | 13.9 | -7.71 | 12.4% (active) | 8.96% (active) | 0.37 | -1.07 |
| CN(C)c1ccc(NC(=O)Cn2c(=O)n(Cc3ccccc3)c(=O)c3ccccc32)cc1 | -0.65 | 1.48 | 3 | 83.2% | 88.3% | 0.52 | 8.96 |
| Cc1cccc(Cn2c(N3CCCCC3C)nc3c2c(=O)[nH]c(=O)n3C)c1 (centres undefined) | -17.5 | -16.4 | -5.08 | 89.3% | 78% | 0.805 | 2.4 |
| c1ccc(N2CCN(c3nnnn3-c3ccccc3)CC2)cc1 | -10.6 | 3.73 | -0.01 | 76% | 75.7% | 1.12 | 9 |
